Tests used:
Format in all cases: functional
Mycolicibacterium phlei = assay: Antimycobacterial activity against Mycobacterium phlei
Method in brief: (§1)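 Broth microdilution MIC. Purified compound given as serial 2-fold dilutions in Mueller-Hinton broth in 96-well plates. Inoculum made by scraping colonies from EBS agar plates (EBS: casein peptone 0.5%, glucose 0.5%, meat/yeast extract 0.1% each, 50 mM HEPES, pH 7.0) into EBS medium, then added to 5 × 10^5 CFU/mL. MIC taken as lowest concentration inhibiting 99% of inoculum.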

[1] = system: Mycolicibacterium diernhoferi; assay: Antimycobacterial activity against Mycobacterium diernhoferi; method in brief: as §1
[2] = system: Mycolicibacterium smegmatis; assay: Antimycobacterial activity against Mycobacterium smegmatis; method in brief: as §1

Measured: MIC

CCCCCCC/C=C\CCCCCCC(=O)N[C@H](C(=O)O[C@H]1O[C@H](CO)[C@@H](O)[C@H](O)[C@H]1NC(=O)CCC)C(C)C
180 µM: Mycolicibacterium phlei | [1] | [2]

CCCCCCCC[C@@H]1CC(=O)N[C@@H](CO)C(=O)O[C@H](CCCCCCC)CC(=O)N[C@@H](CO)C(=O)O1 [SERRATAMOLIDE D]
180 µM: Mycolicibacterium phlei | [1] | [2]

CCCCCCCCC[C@@H]1CC(=O)N[C@@H](CO)C(=O)O[C@H](CCCCCCC)CC(=O)N[C@@H](CO)C(=O)O1 [SERRATAMOLIDE C]
180 µM: Mycolicibacterium phlei | [1] | [2]

CCCCCCC[C@@H]1CC(=O)N[C@@H](CO)C(=O)O[C@H](CCCCCCC)CC(=O)N[C@@H](CO)C(=O)O1 [SERRATAMOLIDE A]
180 µM: Mycolicibacterium phlei | [1] | [2]

CCCCCCC[C@@H]1CC(=O)N[C@@H](CO)C(=O)O[C@H](CCCCC)CC(=O)N[C@@H](CO)C(=O)O1 [SERRATAMOLIDE E]
180 µM: Mycolicibacterium phlei | [1] | [2]

CCCCCC/C=C\C[C@@H]1CC(=O)N[C@@H](CO)C(=O)O[C@H](CCCCCCC)CC(=O)N[C@@H](CO)C(=O)O1 [SERRATAMOLIDE B]
180 µM: Mycolicibacterium phlei | [1] | [2]

CCCCCCC[C@@H]1CC(=O)N[C@@H](CO)C(=O)O[C@H](CCCCCC)CC(=O)N[C@@H](CO)C(=O)O1 [SERRATAMOLIDE F]
180 µM: Mycolicibacterium phlei | [1] | [2]

CCCCCCCCCCCCCCC(=O)N[C@H](C(=O)O[C@H]1O[C@H](CO)[C@@H](O)[C@H](O)[C@H]1NC(=O)CCC)C(C)C
180 µM: Mycolicibacterium phlei | [1] | [2]

CCCCCCCCCCCCCC(=O)N[C@H](C(=O)O[C@H]1O[C@H](CO)[C@@H](O)[C@H](O)[C@H]1NC(=O)CCC)C(C)C
180 µM: Mycolicibacterium phlei | [1] | [2]

Reference: ChEMBL document CHEMBL1149852, “Antimycobacterial serratamolides and diacyl peptoglucosamine derivatives from Serratia sp” (2008)
